CHOP UPR activ = apoptotic UPR (CHOP) activation | 0.34% of 330,000 active | activation, % at 10 µM | CHO-CHOP luciferase reporter, luminescence; percent of tunicamycin response over DMSO baseline | AID 449763;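 active means at 10 µM dose, activation of 40% or more, normalized to positive control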;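 further: 100% = tunicamycin at 10 µg/mL and 0% = DMSO alone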
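System: CHO CHOP reporter cells. Amount: 500 cells per well. Buffer or medium: F12 medium, 10% FBS. Compound dosing: one dose, 10 µM in 0.5% DMSO. Incubation: 6 h compound exposure at 37 °C after overnight seeding. Technique: Steady-Glo luciferase luminescence. Benchmarks: tunicamycin and DMSO controls.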
XBP1 UPR activ = adaptive UPR (XBP1) activation; CHO-XBP1 luciferase reporter, IRE1-XBP1 UPR activation, luminescence; percent of tunicamycin response, DMSO as zero; activation, % at 20 µM; 0.33% of 330,000 active;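 active means versus positive control, 20 µM dose yields 30% or more activation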;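 further: 100% = tunicamycin at 10 µg/mL and 0% = DMSO only wells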
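Test system: CHO-XBP1 luciferase reporter cells | Buffer or medium: Serum-containing F12 medium, 10% FBS | Schedule: 6 h compound exposure at 37 °C, 5% CO2 | Detection: Steady-Glo luciferase glow luminescence, 10 min after reagent addition | Read-out basis: Activation, % of tunicamycin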
CHOP inh = blocks CHOP induction under ER stress; CHO-K1 CHOP-promoter luciferase, tunicamycin-induced, 15-18 h; inhibition, % at 10 µM; 3.8% of 220,000 active; AID 2732;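 active means compounds that reduced the stress-induced luciferase reporter signal by more than about 70% of percent inhibition, limit read from the data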;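 further: 0% = tunicamycin plus vehicle and 100% = wells without tunicamycin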
PvdQ inh = P. aeruginosa PvdQ acylase inhibition | purified PvdQ acylase, fluorescence plate reader | inhibition, % at 10 µM | 0.063% of 340,000 active; in the data active means inhibition above about 30%, passing the limit was not always enough;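 further: 0% = vehicle neutral wells and 100% = reference inhibitor wells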
Starred values were filed as active, the others as inactive; / = no result shown. The sample as a whole holds a higher share of hits than the screen did.

SMILES	CHOP UPR activ	XBP1 UPR activ	CHOP inh	PvdQ inh
CC(=O)n1cc(N(C(=O)CCl)c2ccc(Cl)cc2)c2ccccc21	-8.4	-8.0	107.2*	/
Cc1ccc(-c2cc(-c3cccc(F)c3)n[nH]2)c(O)c1	2.3	3.4	-58.6	-9.3
O=C(CSc1nc2ncc(Cl)cc2[nH]1)c1c[nH]c2ccccc12	0.9	1.4	26.0	-2.9
COc1cc(-c2nnc(SCC(=O)N(C)C3CCS(=O)(=O)C3)o2)cc(OC)c1OC (stereo not given)	-0.1	-0.6	-18.4	0.0
CC1/C(=N/O)CC(c2ccccc2)NC1c1ccccc1 (stereo not given)	6.2	-3.6	47.4	-5.0
COc1ccc(Cn2c(O)c(C=Nc3ccc(O)cc3)c3ccccc3c2=O)cc1	-1.6	1.3	85.4*	-7.2
COCCCN1CN(S(=O)(=O)c2ccc(Cl)cc2)c2nc3ccccc3nc21	-1.4	-2.3	93.0*	-1.8
Cc1ccc(-n2nnnc2C(Cl)c2nnnn2-c2ccc(C)cc2)cc1	/	/	91.1*	-12.8
CCn1c(CNC(=O)COc2ccc(C(C)C)cc2)nnc1SCC(=O)Nc1ccccc1	1.1	-1.9	16.4	-2.3
CSc1ccc(CN(C)Cc2nc3cc(C(F)(F)F)ccc3c(=O)[nH]2)cc1	-0.1	2.1	71.0*	7.8
C/C(=N\NC(=O)Cc1cccn1C)c1cccs1	-0.1	2.8	-17.6	-2.8
COc1ccccc1NC(=O)c1nnn(CC(=O)Nc2cccc(SC)c2)c1N	-3.0	-1.2	70.5*	-13.2
O=C(Cn1cnc([N+](=O)[O-])n1)N/N=C/c1ccc(O)cc1O	-0.4	-2.5	21.1	-4.9
CN(C)S(=O)(=O)c1ccc(Cl)c(C(=O)Nc2ccccc2[N+](=O)[O-])c1	-1.0	-1.6	22.4	-7.7
CC(/C=N/N1CCN(Cc2ccccc2)CC1)=C\c1ccccc1	2.1	-1.6	34.2	-1.5
O=C1c2ccccc2C(=O)N1CC1c2ccccc2CCN1C(=O)CN1CCOCC1 (stereo not given)	1.1	0.7	-11.7	-15.3
O=c1nc(-c2ccccc2)c2cc(SC(F)F)ccc2[nH]1	-2.4	-3.2	/	-19.6
COc1ccc(N2CCN(c3cc(C)c4ccc(O)cc4n3)CC2)cc1	4.0	4.5	-6.7	-16.8
Cc1cccc(OCC(=O)Nc2ccccc2-c2ccccc2)c1	/	/	85.0*	0.5
O=C(CN1C(=O)c2ccccc2S1(=O)=O)c1ccc2c(c1)OCCO2	-10.2	-11.0	94.3*	9.9
COc1ccc(CNCC(O)(c2ccc(F)cc2)c2ccc(F)cc2)cc1OC	-0.9	-2.1	/	-9.9
Cc1ccc(NC(=O)CCN2C(=O)NC3(CCCC3)C2=O)c(C)c1	-0.6	0.4	/	-13.9
COc1cccc(-c2sc3ccccc3c2-c2ccc(OCCN3CCCC3)cc2)c1	3.5	24.6	/	-2.7
O=C(NCCc1nnc2ccc(NCc3ccc(Cl)cc3)nn12)c1ccccc1	0.2	-0.7	-6.3	-2.0
CCOC(=O)c1cnc(-n2nc(C)cc2C)nc1NCCO	-1.8	-0.1	-6.0	-13.7
SMILES	CHOP UPR activ	XBP1 UPR activ	CHOP inh	PvdQ inh
O=C(COC(=O)c1cn(-c2ccccc2)nc1-c1ccccc1)c1ccc([N+](=O)[O-])cc1	6.4	-1.9	49.2	/
COc1ccc(/C=N/NC(=O)c2ccoc2C)cc1COc1c(C)cccc1C	18.2	8.7	87.7*	-15.0
O=C(Nc1ccccc1)c1ccccc1Oc1ccc(C(F)(F)F)cc1[N+](=O)[O-]	-0.9	0.9	71.0*	10.9
COCCn1c(=NC(=O)c2ccc(S(=O)(=O)N3CCOCC3)cc2)sc2cc(S(N)(=O)=O)ccc21	1.0	-2.7	/	-7.4
Cc1sc2nc(CSCC(=O)Nc3ccc(Cl)cc3F)[nH]c(=O)c2c1C	4.8	-2.0	/	-7.7
Cc1ccc(C)c(N2CCN(C(=O)Cc3cn(C)c4ccccc34)CC2)c1	0.6	-1.6	74.1*	3.8
CCCN1Cc2cccc(C(=O)Nc3ccc4c(c3)OCCO4)c2C1=O	-0.6	-0.6	77.7*	-7.7
Cc1ccc(-c2nc(CN(C)Cc3cccc4cnccc34)c(C)o2)s1	-0.3	-4.5	16.1	51.0*
Cc1cc(NC(=O)CSc2nc(C(C)C)nc3sc4c(c23)CCCC4)no1	0.8	5.9	76.7*	-9.8
O=[N+]([O-])c1cc(C(F)(F)F)ccc1NCCCCNS(=O)(=O)c1ccc(Cl)cc1	-1.4	-1.1	46.9	-3.4
Cc1cccc(N2CCN(CC(=O)NCC3CCCCC3)CC2)c1C	-0.3	-4.7	75.8*	-4.3
Cn1c(SCC(=O)Nc2cccc(Br)c2)nnc1-c1cc2ccccc2o1	0.4	-2.9	91.0*	1.3
COc1ccc(C2(C)CC(=O)NC2=O)cc1 (stereo not given)	0.5	-0.2	/	-7.5
CC(C)Cn1c(SC(C)C(=O)Nc2ccc3c(c2)OCCO3)nc2ccccc2c1=O (stereo not given)	/	/	76.3*	-2.8
Cc1ccc(C)c(N2CCN(C(=O)c3csc4ccccc34)CC2)c1	0.4	0.8	80.0*	-5.2
S=C(NCc1ccc2c(c1)OCO2)Nc1ccc2nsnc2c1	3.7	2.6	4.8	40.7*
O=C(CN1CCN(c2ccccc2)CC1)Nc1ccc(OCc2ccccc2)cc1	-2.6	-0.5	86.1*	-12.5
CCOc1cc(-c2c(C#N)c(N)nc3c2CCCC3C)ccc1O (stereo not given)	1.6	2.6	56.0	-4.1
COc1cc(OC)nc(NC(=S)NC(=O)c2ccccc2)n1	2.7	-0.4	-7.0	15.3
COc1ccc(N=Cc2c(O)ccc3ccccc23)cc1	-0.3	-3.9	79.5*	-9.9
COC(=O)c1cc(NC(=O)c2c(Cl)nc3sccn23)cc(C(=O)OC)c1	-0.9	19.2	76.0*	7.3
CC(=O)n1c(-c2ccccc2)c(CO)c2ccccc21	-0.8	5.1	/	-5.7
CCOC(=O)c1c(C)[nH]c(C(=O)OCC(=O)Nc2cc(Cl)ccc2OC)c1C	2.8	2.5	77.7*	10.1
Cc1ccc(C(CC(=O)N2CCCC2)c2ccccc2)c(O)c1 (stereo not given)	1.4	-6.0	/	-0.6
CN(C)c1ccc(C(CNS(=O)(=O)c2ccc3ccccc3c2)c2c[nH]c3ccccc23)cc1 (stereo not given)	0.8	-0.9	76.0*	-3.0
SMILES	CHOP UPR activ	XBP1 UPR activ	CHOP inh	PvdQ inh
COc1ccc(Cn2c(=O)[nH]c3cc(C(=O)N4CCN(Cc5ccccc5)CC4)ccc3c2=O)cc1	-2.9	-2.6	71.8*	-5.0
CN(CC(=O)Nc1ccc(F)cc1)C(=O)c1ccc(N2C(=O)CCC2=O)cc1	-0.1	2.8	/	-11.4
Cc1ccc(C(=O)NCC2(c3ccccc3)CCCC2)cc1	1.8	-4.1	33.1	-3.0
COc1cc(Cl)cc(C(=O)O)c1OCC(=O)O	0.0	0.0	32.9	-1.4
CC(C)CNS(=O)(=O)c1ccc(CCC(=O)Nc2cc(Cl)ccc2Oc2ccccc2)cc1	3.8	-2.6	44.9	-18.9
CCOC(=O)C(=Cc1ccc(Br)cc1)C(=O)OCC	/	/	105.3*	2.4
CC1CN(S(=O)(=O)c2cc(C(=O)NCCCN3CCCC3=O)ccc2Cl)CC(C)O1 (stereo not given)	-1.1	-0.4	/	9.5
O=C(Nc1cccc(C(F)(F)F)c1)Nc1ccc(N2CCCC2)c(S(=O)(=O)Nc2ccccc2Cl)c1	15.0	5.8	75.6*	-6.4

Source: PubChem (several laboratories)
